{"source": "paper PMC3400539", "about": "(Journal of Computer-Aided Molecular Design, 2011)", "key": {"[1]": {"test_system": "BRCA1(BRCT) (six his-tagged, amino acids 1646–1859)", "settings": "cited from earlier work; for ΔGexp (binding free energy): Table 1; for ΔG (Exp): Table 2, brackets = error of the mean"}, "[2]": {"test_system": "BRCA1(BRCT) (six his-tagged, amino acids 1646–1859)", "test": "Isothermal titration calorimetry", "assay_type": "binding", "how_it_was_run": "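His6-BRCA1 BRCT (aa 1646–1859) was expressed in E. coli BL21(DE3) RIL (1 mM IPTG), Ni-affinity purified, and dialysed into 50 mM KH2PO4 pH 7.2. Peptides were quantified by amino acid analysis, freeze-dried and redissolved in the same buffer. At 25°C, 100–900 µM peptide was titrated into 10–30 µM protein: 3 µL, then 29 × 10 µL, 3 min apart, 307 rpm. Peptide-into-buffer heats were subtracted and the data integrated.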"}, "[3]": {"settings": "isothermal calorimetric data, ref [9]"}}, "note": "Where two headings read alike, the source gives them in different places.", "data": [{"substance": "Ac-EPTF-CONH2 [Peptide T4]", "values": [{"measurement": "ΔGexp (binding free energy)", "setting": "[1]; T1–T4, ref [9]", "result": "No binding"}, {"measurement": "ΔG (Exp)", "setting": "[1]; ref [9]", "result": "no binding"}, {"measurement": "binding to BRCA1(BRCT) found experimentally", "setting": "[1]; in words, ref [9]", "result": "does not bind"}]}, {"substance": "Ac-Nap-pSPTF-CONH2 [Peptide P7]", "values": [{"measurement": "ΔΔG, increase in binding affinity compared to T1", "setting": "[2]; P7 vs T1, ITC", "result": 0.3, "unit": "kcal/mol"}, {"measurement": "ΔG (Exp)", "setting": "[2]; Table 2, brackets = error of the mean, ITC, 25°C, 50 mM KH2PO4 pH = 7.2", "result": "−7.8 (0.1) kcal/mol"}]}, {"substance": "Ac-pSATF-CONH2 [Peptide T2]", "values": [{"measurement": "ΔGexp (binding free energy)", "setting": "[1]; T1–T4, ref [9]", "result": -6.7, "unit": "kcal/mol"}, {"measurement": "ΔG (Exp)", "setting": "[1]; ref [9]", "result": "−6.7 (0.3) kcal/mol"}]}, {"substance": "Ac-pSPAF-CONH2 [Peptide T3]", "values": [{"measurement": "ΔGexp (binding free energy)", "setting": "[1]; T1–T4, ref [9]", "result": -5.9, "unit": "kcal/mol"}, {"measurement": "ΔG (Exp)", "setting": "[1]; ref [9]", "result": "−5.9 (0.2) kcal/mol"}, {"measurement": "loss in binding affinity caused by Thr→Ala mutation (vs T1)", "setting": "[1]; [3]", "result": 1.6, "unit": "kcal/mol"}]}, {"substance": "Ac-pSPTF-CONH2 [Peptide T1]", "values": [{"measurement": "ΔGexp (binding free energy)", "setting": "[1]; T1–T4, ref [9]", "result": -7.5, "unit": "kcal/mol"}, {"measurement": "ΔG (Exp)", "setting": "[1]; ref [9]", "result": "−7.5 (0.2) kcal/mol"}]}, {"substance": "Ac-pSPVF-CONH2 [Peptide T5]", "values": [{"measurement": "ΔGexp (binding free energy)", "setting": "[1]; T5, ref [18]", "result": -7.8, "unit": "kcal/mol"}, {"measurement": "ΔG (Exp)", "setting": "[1]; ref [18]", "result": "−7.8 (0.1) kcal/mol"}, {"measurement": "enhancement of binding by Val mutation (vs T1)", "setting": "[1]; [3]", "result": 0.3, "unit": "kcal/mol"}, {"measurement": "binding affinity compared with T1 (in words)", "setting": "[1]; isothermal calorimetric study, ref [18]", "result": "practically the same binding affinity"}]}]}
